Assay results as given in ChEMBL document CHEMBL1126849, “Synthesis of A-ring fluorinated derivatives of (17 alpha,20E/Z)-[125I]iodovinylestradiols: effect on receptor binding and receptor-mediated target tissue uptake” (J Med Chem, 1993).

Tests used:
Details in all cases: in vivo
Rattus norvegicus [1] = experiment: Biodistribution in liver of Immature Female rat after 12 hour administration of 3 micro Ci (111 kBq) in the absence of 60 microg estradiol; type: ADME, organism-based
How it was run: (§1)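 Immature female Long Evans rats (21–24 days, 45–70 g), unanesthetized in retention cages, given 3 µCi (111 kBq) 125I-labeled steroid i.v. via lateral tail vein. Vehicle was ethanol diluted in saline containing 1% Tween-80, giving 9% ethanol final. The blocking group received 60 µg unlabeled estradiol co-injected. Rats were killed under ether by axillary bleeding, and tissues were KCl-washed and gamma-counted. Data are %ID/g, mean ± SE, n=3–5.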

Rattus norvegicus [2] = experiment: Biodistribution in uterus / spleen, muscle, lungs of Immature Female rat after 1 hr administration of 3 micro Ci (111 kBq) in the absence of 60 microg estradiol; type: ADME, organism-based
How it was run: (§2)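 Same in vivo procedure: immature female Long Evans rats (21–24 days), three to five per group, 3 μCi (111 kBq) tracer i.v. via tail vein in 9% ethanol/saline/1% Tween-80, ± 60 μg estradiol co-injected at 1 h. Uterus %ID/g (gamma counting) divided by blood, or by nontarget organ (muscle, spleen, lungs), %ID/g to give ratios.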

Rattus norvegicus [3] = experiment: Biodistribution in muscle of Immature Female rat after 5 hour administration of 3 micro Ci (111 kBq) in the absence of 60 microg estradiol; type: ADME, organism-based, Muscle tissue
How it was run: (§3)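 Immature female Long Evans rats (21–24 days, 45–70 g), three to five per group, given 125I-labeled steroid (3 μCi, 111 kBq) by lateral tail vein without anesthesia. Vehicle: ethanol diluted in saline with 1% Tween-80, final ethanol 9%, 0.22 μm filtered. +E2 groups received 60 μg unlabeled estradiol co-injected. Killed under ether at set times; tissues KCl-washed, blotted, weighed, gamma counted; %ID/g, mean with SE.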

Rattus norvegicus [4] = experiment: Biodistribution in fat of Immature Female rat after 5 hour administration of 3 micro Ci (111 kBq) in the absence of 60 microg estradiol; type: ADME, organism-based, Adipose tissue; how it was run: as §1
Rattus norvegicus [5] = experiment: Biodistribution in kidney of Immature Female rat after 1 hr administration of 3 micro Ci (111 kBq) in the presence of (+E2); type: ADME, organism-based; how it was run: as §1
Rattus norvegicus [6] = experiment: Biodistribution in lungs of Immature Female rat after 1 hr administration of 3 micro Ci (111 kBq) in the absence of 60 microg estradiol; type: ADME, organism-based, Lung; how it was run: as §1
Rattus norvegicus [7] = experiment: Biodistribution in kidney of Immature Female rat after 3 hour administration of 3 micro Ci (111 kBq) in the absence of 60 microg estradiol; type: ADME, organism-based; how it was run: as §1
Rattus norvegicus [8] = experiment: Biodistribution in blood of Immature Female rat after 1 hr administration of 3 micro Ci (111 kBq) in the presence of (+E2); type: ADME, organism-based; how it was run: as §1
Rattus norvegicus [9] = experiment: Biodistribution in lungs of Immature Female rat after 12 hour administration of 3 micro Ci (111 kBq) in the absence of 60 microg estradiol; type: ADME, organism-based, Lung; how it was run: as §1
Rattus norvegicus [10] = experiment: Biodistribution in blood of Immature Female rat after 1 hr administration of 3 micro Ci (111 kBq) in the absence of 60 microg estradiol; type: ADME, organism-based; how it was run: as §1
Rattus norvegicus [11] = experiment: Biodistribution in spleen of Immature Female rat after 1 hr administration of 3 micro Ci (111 kBq) in the absence of 60 microg estradiol; type: ADME, organism-based; how it was run: as §3
Rattus norvegicus [12] = experiment: Biodistribution in spleen of Immature Female rat after 5 hour administration of 3 micro Ci (111 kBq) in the absence of 60 microg estradiol; type: ADME, organism-based; how it was run: as §3
Rattus norvegicus [13] = experiment: Biodistribution in thyroid of Immature Female rat after 3 hour administration of 3 micro Ci (111 kBq) in the absence of 60 microg estradiol; type: ADME, organism-based, Thyroid gland; how it was run: as §3
Rattus norvegicus [14] = experiment: Biodistribution in kidney of Immature Female rat after 12 hour administration of 3 micro Ci (111 kBq) in the absence of 60 microg estradiol; type: ADME, organism-based; how it was run: as §1
Rattus norvegicus [15] = experiment: Biodistribution in lungs of Immature Female rat after 5 hour administration of 3 micro Ci (111 kBq) in the absence of 60 microg estradiol; type: ADME, organism-based, Lung; how it was run: as §1
Rattus norvegicus [16] = experiment: Biodistribution in uterus / spleen, muscle, lungs of Immature Female rat after 3 hour administration of 3 micro Ci (111 kBq) in the absence of 60 microg estradiol; type: ADME, organism-based; how it was run: as §2
Rattus norvegicus [17] = experiment: Biodistribution in lungs of Immature Female rat after 1 hr administration of 3 micro Ci (111 kBq) in the presence of (+E2); type: ADME, organism-based, Lung; how it was run: as §1
Rattus norvegicus [18] = experiment: Biodistribution in uterus / blood of Immature Female rat after 12 hour administration of 3 micro Ci (111 kBq) in the absence of 60 microg estradiol; type: ADME, organism-based; how it was run: as §2
Rattus norvegicus [19] = experiment: Biodistribution in liver of Immature Female rat after 3 hour administration of 3 micro Ci (111 kBq) in the absence of 60 microg estradiol; type: ADME, organism-based; how it was run: as §1
Rattus norvegicus [20] = experiment: Biodistribution in uterus of Immature Female rat after 3 hour administration of 3 micro Ci (111 kBq) in the absence of 60 microg estradiol; type: ADME, organism-based
How it was run: (§4)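 Immature female Long Evans rats (21–24 days, 45–70 g), 3–5 per group, unanesthetized in retention cages, given 3 μCi (111 kBq) 125I-labeled steroid by lateral tail vein. Vehicle: ethanol diluted with saline containing 1% Tween-80, final ethanol 9%. +E2 group co-injected 60 μg unlabeled estradiol (1 h only). Killed under ether; tissues KCl-washed, weighed, gamma-counted. Output: %ID/g (mean, SE) and uterus to blood or nontarget (muscle, spleen, lungs) ratios.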

Rattus norvegicus [21] = experiment: Biodistribution in blood of Immature Female rat after 3 hour administration of 3 micro Ci (111 kBq) in the absence of 60 microg estradiol; type: ADME, organism-based; how it was run: as §1
Rattus norvegicus [22] = experiment: Biodistribution in kidney of Immature Female rat after 5 hour administration of 3 micro Ci (111 kBq) in the absence of 60 microg estradiol; type: ADME, organism-based; how it was run: as §1
Rattus norvegicus [23] = experiment: Biodistribution in uterus / spleen, muscle, lungs of Immature Female rat after 1 hr administration of 3 micro Ci (111 kBq) in the presence of (+E2); type: ADME, organism-based; how it was run: as §2
Rattus norvegicus [24] = experiment: Biodistribution in uterus / blood of Immature Female rat after 3 hour administration of 3 micro Ci (111 kBq) in the absence of 60 microg estradiol; type: ADME, organism-based; how it was run: as §2
Rattus norvegicus [25] = experiment: Biodistribution in spleen of Immature Female rat after 12 hour administration of 3 micro Ci (111 kBq) in the absence of 60 microg estradiol; type: ADME, organism-based; how it was run: as §3
Rattus norvegicus [26] = experiment: Biodistribution in thyroid of Immature Female rat after 5 hour administration of 3 micro Ci (111 kBq) in the absence of 60 microg estradiol; type: ADME, organism-based, Thyroid gland; how it was run: as §3
Rattus norvegicus [27] = experiment: Biodistribution in fat of Immature Female rat after 1 hr administration of 3 micro Ci (111 kBq) in the absence of 60 microg estradiol; type: ADME, organism-based, Adipose tissue; how it was run: as §1
Rattus norvegicus [28] = experiment: Biodistribution in uterus of Immature Female rat after 1 hr administration of 3 micro Ci (111 kBq) in the presence of (+E2); type: ADME, organism-based; how it was run: as §4
Rattus norvegicus [29] = experiment: Biodistribution in spleen of Immature Female rat after 1 hr administration of 3 micro Ci (111 kBq) in the presence of (+E2); type: ADME, organism-based; how it was run: as §3
Rattus norvegicus [30] = experiment: Biodistribution in liver of Immature Female rat after 1 hr administration of 3 micro Ci (111 kBq) in the absence of 60 microg estradiol; type: ADME, organism-based; how it was run: as §1
Rattus norvegicus [31] = experiment: Biodistribution in thyroid of Immature Female rat after 1 hr administration of 3 micro Ci (111 kBq) in the absence of 60 microg estradiol; type: ADME, organism-based, Thyroid gland; how it was run: as §3
Rattus norvegicus [32] = experiment: Biodistribution in liver of Immature Female rat after 5 hour administration of 3 micro Ci (111 kBq) in the absence of 60 microg estradiol; type: ADME, organism-based; how it was run: as §1

SMILES	ID/g (Rattus norvegicus [1]) [%]	ID/g (Rattus norvegicus [2]) [%]	ID/g (Rattus norvegicus [3]) [%]	ID/g (Rattus norvegicus [4]) [%]	ID/g (Rattus norvegicus [5]) [%]	ID/g (Rattus norvegicus [6]) [%]	ID/g (Rattus norvegicus [7]) [%]	ID/g (Rattus norvegicus [8]) [%]	ID/g (Rattus norvegicus [9]) [%]	ID/g (Rattus norvegicus [10]) [%]	ID/g (Rattus norvegicus [11]) [%]	ID/g (Rattus norvegicus [12]) [%]	ID/g (Rattus norvegicus [13]) [%]	ID/g (Rattus norvegicus [14]) [%]	ID/g (Rattus norvegicus [15]) [%]	ID/g (Rattus norvegicus [16]) [%]	ID/g (Rattus norvegicus [17]) [%]	ID/g (Rattus norvegicus [18]) [%]	ID/g (Rattus norvegicus [19]) [%]	ID/g (Rattus norvegicus [20]) [%]	further results
CO[C@H]1C[C@@]2(C)[C@@H](CC[C@@]2(O)/C=C\I)[C@@H]2CCc3cc(O)c(F)cc3[C@H]21	0.65	13.04	0.29	0.66	2.83	0.76	1.02	0.87	0.13	0.54	0.59	0.38	882	0.29	0.35	21.65	1.52	50.35	1.51	9.59	ID/g (Rattus norvegicus [21]): 0.45%; ID/g (Rattus norvegicus [22]): 0.71%; ID/g (Rattus norvegicus [23]): 0.64%; ID/g (Rattus norvegicus [24]): 21.19%; ID/g (Rattus norvegicus [25]): 0.22%; ID/g (Rattus norvegicus [26]): 1210%; ID/g (Rattus norvegicus [27]): 1.71%; ID/g (Rattus norvegicus [28]): 0.94%; ID/g (Rattus norvegicus [29]): 5.3%; ID/g (Rattus norvegicus [30]): 2.04%; ID/g (Rattus norvegicus [31]): 217%; ID/g (Rattus norvegicus [32]): 1.12%
CO[C@H]1C[C@@]2(C)[C@@H](CC[C@@]2(O)/C=C/I)[C@@H]2CCc3c(ccc(O)c3F)[C@H]21	2.28	9.17	0.45	1.69	1.28	1.07	1.3	0.28	0.3	0.26	0.79	0.39	126	0.49	0.52	16.64	1.95	122.53	2.65	10.45	ID/g (Rattus norvegicus [21]): 0.26%; ID/g (Rattus norvegicus [22]): 0.94%; ID/g (Rattus norvegicus [23]): 1.02%; ID/g (Rattus norvegicus [24]): 44.23%; ID/g (Rattus norvegicus [25]): 0.22%; ID/g (Rattus norvegicus [26]): 274%; ID/g (Rattus norvegicus [27]): 2.68%; ID/g (Rattus norvegicus [28]): 1.02%; ID/g (Rattus norvegicus [29]): 0.78%; ID/g (Rattus norvegicus [30]): 3.32%; ID/g (Rattus norvegicus [31]): 61%; ID/g (Rattus norvegicus [32]): 2.72%
